DDE Tn7 FP inh – inhibitors of Tn7 peptide binding to human fibrin DD(E) | P02675 | inhibition, % at 8.3 µM | 370,000 tested, 0.13% active | FP displacement of FITC-Tn7 peptide from fibrin DD(E); 0% = median of compound wells per plate;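 active means inhibition above the mean of compounds falling within the control limits plus 3 SD of them, cut at about 14% in these data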
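Assay system: human fibrin DD(E). Input: DD(E) 2 µM final. Medium: Tris buffer with calcium and detergent, pH 7.8. Compound dosing: single point at 8.3 µM. Timing: 10 min plus 3 h, room temperature. Technique: fluorescence polarization of the labelled Tn7 tracer. Read-out: percent inhibition. Replicates: singlicate testing.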
PLCg1 inh – PLC-gamma1 (human) inhibition, primary screen | P19174 | purified PLC-gamma1, fluorogenic substrate, fluorescence | inhibition, % at 12.2 µM | 370,000 tested, 0.84% active; in the data active means inhibition above about 9.5%
ADAM17 inh – inhibits human ADAM17 | P78536 | recombinant ADAM17, EDANS/DABCYL FRET peptide cleavage | inhibition, % at 6.95 µM | 370,000 tested, 0.83% active | AID 720648;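 active means inhibition above the mean of compounds lying between control limits plus 3 SD, set per campaign, cut at about 8.5% in these data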
Tn6 DDE FP – DD(E)-Tn6 binding inhibition, primary FP screen; P02675; Fibrin DD(E) TRITC-Tn6 fluorescence polarization displacement; inhibition, % at 8.3 µM; 370,000 tested, 0.21% active; AID 720509;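 active means inhibition above a per-campaign cutoff: mean of compounds within control limits plus 3 SD, cut at about 15% in these data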
ADAM10 inh – inhibits human ADAM10; recombinant ADAM10, EDANS/DABCYL FRET peptide cleavage, 3 h; inhibition, % at 7 µM; 370,000 tested, 0.62% active; AID 720582;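 active means inhibition above a per-campaign cutoff equal to the mean of compounds falling between control-based bounds plus 3 SD, cut at about 20% in these data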
PLC-beta3 inh – inhibitors of human phospholipase C beta3; Q01970; inhibition, % at 12.2 µM; 370,000 tested, 0.18% active; Purified PLC-beta3, fluorogenic substrate, fluorescence; in the data active means inhibition above about 11%
ADAM10 counter – counter-screen for ADAM17 exosite inhibitors: inhibitors of human ADAM10. inhibition, % at 6.95 µM. recombinant ADAM10, EDANS/DABCYL FRET peptide cleavage, 3 h. shares compounds with ADAM17 inh. 2,900 tested, 47% active. AID 743256;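 active means mean inhibition over the triplicate runs exceeds the activity threshold set in the earlier primary screen, cut at about 20% in these data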
ADAM17 confirm – human ADAM17 inhibition, confirmation | shares compounds with ADAM17 inh | recombinant ADAM17, EDANS/DABCYL QFRET peptide cleavage | inhibition, % at 6.95 µM | 2,900 tested, 65% active | AID 743257;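 active means mean inhibition across replicates above the hit cutoff set in the primary screen, cut at about 8.5% in these data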
Of the large screens only hits and unclear results are named; the others gave an inactive call (follow-up assays come after a bar, where shown). Hits are enriched below; roughly 2.3% of the tested compounds scored in any of these assays.

CC(C)C[C@H](NC(=O)c1[nH]cnc1C(=O)Nc1ccccc1)C(=O)OC(C)(C)C	ADAM17 inh 14.0, ADAM10 inh 27.2 | ADAM10 counter 40.5 | ADAM17 confirm 20.2
Cc1nc2c(OCc3cc(Cl)cc(Cl)c3)cccn2c1N(C)C(=O)CCC1CCCC1	ADAM17 inh 11 | ADAM10 counter inactive | ADAM17 confirm 10
COc1ccc(C2(C)NC(=O)N(CC(=O)Nc3ccc4c(c3)OCO4)C2=O)cc1OC (centres undefined)	ADAM17 inh 11 | ADAM10 counter inactive | ADAM17 confirm 9.0
COc1cccc(CNC(=O)c2ccc(S(=O)(=O)N3CCOCC3)cc2)c1	none
COC(=O)c1cccc(OCC(C)CN2CCC(C(O)(c3ccccc3)c3ccccc3)CC2)c1 (centres undefined)	none
COc1ccc(/C=N/NC(=O)C(=O)/C=C2\NC3(CCCC3)Cc3ccccc32)cc1	ADAM17 inh 11.4 | ADAM10 counter inactive | ADAM17 confirm inactive
CC(C)(C)NC(=O)C(c1cccnc1)N(C(=O)c1cnc[nH]1)c1ccc(C(C)(C)C)cc1 (centres undefined)	none
CC(C)(C)OC(=O)[C@H](Cc1ccccc1)NCC(=O)OCc1ccc(C(=O)NCc2ccccc2)cc1	ADAM17 inh 8.7 | ADAM10 counter inactive | ADAM17 confirm inactive
CC(C)(C)OC(=O)NCc1ccc(CNC(=O)c2[nH]cnc2C(=O)N[C@@H](Cc2ccccc2)C(=O)OCc2ccccc2)cc1	ADAM17 inh 12.0 | ADAM10 counter 33.8 | ADAM17 confirm 19.9
CC(=O)Nc1cccc(NC(=O)c2cccc(S(=O)(=O)N3CCN(Cc4ccccc4)CC3)c2)c1	ADAM17 inh 20.0 | ADAM10 counter inactive | ADAM17 confirm 11.9
COc1cccc(OC)c1NC(=O)OC1CCC12CCC(c1ccccc1)CC2 (centres undefined)	none
Cc1cccc(Nc2nnc(SCC(=O)c3ccc(Br)s3)s2)c1C	ADAM17 inh 12 | ADAM10 counter inactive | ADAM17 confirm 12
CCOC(=O)C1=C(C)Nc2ccccc2N/C1=N\S(=O)(=O)c1ccc(Cl)cc1	ADAM17 inh 12 | ADAM10 counter inactive | ADAM17 confirm inactive
Cc1ccc(/C(CSc2nccn2-c2ncc(C(F)(F)F)cc2Cl)=N\O)cc1	ADAM17 inh 15 | ADAM10 counter inactive | ADAM17 confirm 9.1
O=C1CC(N(CCc2ccccc2)C(=S)Nc2ccccc2)C(=O)N1c1ccccc1 (centres undefined)	ADAM17 inh 8.7 | ADAM10 counter inactive | ADAM17 confirm 8.9
CCCCOP(=O)(OCCCC)C(O)c1ccc(Br)cc1 (centres undefined)	ADAM17 inh 11 | ADAM10 counter inactive | ADAM17 confirm inactive
CC12CCC(CC1=O)C2(C)C (centres undefined)	none
CS(=O)(=O)N1CCc2cc(C(=O)Nc3ccc(Br)cc3)ccc21	ADAM17 inh 9.0 | ADAM10 counter inactive | ADAM17 confirm inactive
Cc1cc(C2(c3ccc(O)c(C)c3)OC(=O)c3ccccc32)ccc1O	ADAM17 inh 11 | ADAM10 counter inactive | ADAM17 confirm 11
COCCOc1ccc(C(F)(F)F)cc1NC(=O)CN1C(=O)NC(C)(c2ccc3c(c2)OCO3)C1=O (centres undefined)	ADAM17 inh 12 | ADAM10 counter inactive | ADAM17 confirm 12
CCN1C(=O)C(CC(=O)Nc2ccc(Br)cc2)N(CCCc2ccccc2)C1=S (centres undefined)	ADAM17 inh 9.0 | ADAM10 counter 35 | ADAM17 confirm 20
COc1ccc([C@H]2OC(=O)C[C@@H]2C(=O)N2CCN(c3ccccc3Cl)CC2)cc1OC	none
C#CCN(C[C@@H]1[C@@H](OC(=O)NCc2ccccc2)[C@@H](OC(=O)NCc2ccccc2)Cn2c(=O)n(CCCCCC)c(=O)n21)S(=O)(=O)c1ccc(C)cc1	none
C[C@H]1[C@@H](OC(=O)NCc2cccc(C(F)(F)F)c2)CC[C@@]23CCCN2C(=O)CCC[C@@H]13	none

Bioassay records as filed in PubChem BioAssay.
